Screening data (PubChem BioAssay)
The list is not random: actives were taken first. Their share in the collection is about 3.5%.
MrgX1 ag = agonists of human MrgX1 receptor, primary screen, HEK293 cells, Fluo-4 calcium flux; AID 588627, 2011; B-score at 10 µM; 310,000 tested, 0.44% active; Mas-related G-protein coupled receptor member X1 (Homo sapiens), Q96LB2; Fluo-4 calcium fluorescence, agonist mode; hits give high values;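 active = calcium response B-score plate-corrected fluorescence ratio at least 3 library SD, with starting fluorescence B-score inside 5 SD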
Target sequence (Q96LB2 whole entry, looked up): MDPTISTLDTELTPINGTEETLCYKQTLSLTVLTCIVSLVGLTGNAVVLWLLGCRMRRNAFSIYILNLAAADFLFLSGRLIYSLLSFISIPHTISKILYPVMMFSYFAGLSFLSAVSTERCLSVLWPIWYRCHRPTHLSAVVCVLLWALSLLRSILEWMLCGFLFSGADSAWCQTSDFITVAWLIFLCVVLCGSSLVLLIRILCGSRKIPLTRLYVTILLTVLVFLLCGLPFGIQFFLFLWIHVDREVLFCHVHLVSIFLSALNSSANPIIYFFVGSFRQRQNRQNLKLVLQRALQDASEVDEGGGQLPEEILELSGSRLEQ
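Material: MrgX1-expressing HEK293 cells; input: 15,000 cells per well; doses: test compound given as first of three sequential additions; schedule: overnight plating before 1 h dye loading; technique: Fluo-4 NW calcium-flux fluorescence, kinetic read; evaluation: baseline-normalised fluorescence change ratio, B-scored; control set: plate-wise positive and negative controls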
RGS4 act = RGS4 potentiators or activators, primary screen, cell-based, HEK293 M3R inducible RGS4, calcium flux. B-score at 10 µM. carbachol calcium flux Fluo4; hits give low values. 310,000 tested, 0.92% active;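 active = B-score of the integrated calcium signal more than 4 SD below the library mean, with starting fluorescence not abnormally high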;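 also: negative B-score means reduced calcium response which marks RGS4 activation or potentiation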
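System – HEK293 FlpIn-TREx cells, stable M3R, doxycycline-inducible RGS4 · Reagent – ECmax carbachol challenge · Times – compound preincubation 20 min at room temperature before agonist · Technique – Fluo4 fluorescence kinetic imaging of calcium · Measure – B score of integrated Fluo4 ratio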
RGS4 block = RGS4 inhibitors, primary screen, cell-based, HEK293 M3R inducible RGS4, calcium flux; Regulator of G-protein signaling 4 (Homo sapiens), P49798; Fluo-4 calcium flux; hits give high values; triggered by carbachol at its EC20; B-score at 10 µM; 310,000 tested, 0.45% active; AID 463165, 2010;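 active = B-score, a plate-corrected calcium signal, over three deviations above library mean, with baseline fluorescence within five deviations of library mean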;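 also: RGS4 expression induced by doxycycline in cells with stable M3 receptor; B-score is computed from the integrated fluorescence ratio over baseline after carbachol; higher B-score means a larger calcium signal and so more RGS4 inhibition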
Target sequence (P49798 whole entry, looked up): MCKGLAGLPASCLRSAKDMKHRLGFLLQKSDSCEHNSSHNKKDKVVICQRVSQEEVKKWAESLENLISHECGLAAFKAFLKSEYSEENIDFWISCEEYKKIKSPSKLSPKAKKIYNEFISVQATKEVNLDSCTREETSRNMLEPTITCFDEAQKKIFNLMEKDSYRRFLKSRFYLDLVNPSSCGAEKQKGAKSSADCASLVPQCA
MrgX1 allo act = positive allosteric modulators of MrgX1, primary screen, HEK293 cells, Fluo-4 calcium flux. B-score at 10 µM. Mas-related G-protein coupled receptor member X1 (Homo sapiens), Q96LB2. FDSS; hits give high values. 310,000 tested, 0.63% active;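 active = plate-corrected calcium response at least 3 library SD above typical, normal starting fluorescence, not activating the receptor alone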;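 also: compound read alongside a low EC10 to EC30 dose of BAM8-22 agonist; peak minus trough fluorescence over baseline measured at the second addition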
MrgX1 antag = antagonists of human MrgX1 receptor, primary screen, HEK293 cells, Fluo-4 calcium flux; Mas-related G-protein coupled receptor member X1 (Homo sapiens), Q96LB2; BAM8-22 antagonism; hits give low values; B-score at 10 µM; 310,000 tested, 1.3% active;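 active = calcium-response B-score plate-corrected more than 3 library SD below zero, starting fluorescence within 5 deviations, no agonist response on first addition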;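 also: peak minus trough fluorescence over baseline after final BAM8-22 challenge near maximal dose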
MrgX1 antag conf = MrgX1 receptor antagonists, duplicate retest, confirmation, HEK293 cells, Fluo-4 calcium flux; 2,300 tested, 19% active; shares compounds with MrgX1 antag; BAM8-22 calcium flux; hits give low values; remaining BAM8-22 calcium response % of control (hits give low values), % at 10 µM;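 active = remaining agonist calcium response no higher than 100% minus 3 SD of agonist-only control wells, with starting fluorescence near control levels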;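 also: agonist BAM8-22 given at a near maximal EC90 to ECmax level; peak minus minimum fluorescence divided by baseline after agonist addition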
HEK293 Ca flux = nonspecific calcium signal in parental HEK293, confirmation, counter-screen for MrgX1 antagonist project, parental HEK293 cells, Fluo-4 calcium flux; fluorescence ratio F(max-min)/F0 at 10 µM; 4,000 tested, 2% active; shares compounds with MrgX1 antag; Fluo-4 calcium fluorescence, FDSS;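 active = duplicate-averaged calcium fluorescence ratio at least three times the standard deviation of buffer wells, a nonspecific response in parental cells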
HEK293 Ca counter = calcium response in parental HEK293 cells, primary screen, counter-screen for MrgX1 allosteric activator project, cell-based, Fluo-4 calcium flux, duplicate. shares compounds with MrgX1 antag. Fluo-4 fluorescence ratio; hits give high values. fluorescence ratio F(max-min)/F0 at 10 µM. 4,000 tested, 0.4% active. AID 624114, 2012;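 active = calcium fluorescence ratio, averaged over duplicates, at least 3 SD of the buffer-well ratio, meaning a nonspecific response in receptor-free cells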;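 also: untransfected parental HEK293 lacking MrgX1 used as counterscreen for MrgX1 allosteric activators; fluorescence change taken during the second addition on a kinetic imager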
HEK293 Ca cntr2 = calcium response in parental HEK293 cells, primary screen, counter-screen for MrgX1 agonist project, cell-based, Fluo-4 calcium flux, duplicate, agonist mode. Fluo-4 calcium fluorescence (FDSS); hits give high values. AID 624115, 2012. shares compounds with MrgX1 antag. fluorescence ratio F(max-min)/F0 at 10 µM. 4,000 tested, 8.7% active;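 active = calcium fluorescence ratio at least three times the spread of buffer wells, meaning a non-specific response in parental cells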
An asterisk follows results filed as active; i = inactive; x = no result given.

SMILES | MrgX1 ag | RGS4 act | RGS4 block | MrgX1 allo act | MrgX1 antag | MrgX1 antag conf | HEK293 Ca flux | HEK293 Ca counter | HEK293 Ca cntr2
Cc1cc(C)c(S(=O)(=O)c2cccc(Br)c2C)c(Cl)n1 | i | i | i | i | i | x | x | x | x
Cn1nc(-c2ccc(Cl)cc2)cc1NC(=O)CCCC(=O)O | i | i | i | i | i | x | x | x | x
CCn1c(Cc2cccs2)nnc1SCC(=O)NC1CC1 | i | i | i | i | i | x | x | x | x
CCn1c(C(C)NS(=O)(=O)c2ccc(Cl)cc2)n[nH]c1=S (stereo not given) | i | i | i | i | -6.5* | i | i | i | i
Cc1nn(C)cc1CN(C)C(=O)c1nn2c(c1Cl)NC(c1cccs1)CC2C(F)(F)F (stereo not given) | i | i | i | i | -4.98* | 73.7%* | i | i | i
CC(C)c1ccccc1NC(=O)COC(=O)Cc1c[nH]c2ccccc12 | i | i | i | i | -18.6* | i | i | i | i
COC(C(=O)NC(C(C)C)C(C)C)c1ccccc1 (stereo not given) | i | i | i | i | -5.94* | i | i | i | i
CC(C)CC(=O)Nc1c2c(nn1-c1ccc(F)cc1)CSC2 | i | i | i | i | -7.66* | i | i | i | i
Nc1nc(N2CCN(c3ccccc3)CC2)n[nH]1 | i | i | i | i | -5.66* | i | i | i | i
CC(=O)Cc1ccccc1OC(=O)c1ccco1 | i | i | i | i | -6.22* | i | i | i | i
O=C(COc1cccc2ccccc12)Nc1ccc(Cl)cc1C(=O)O | i | i | i | i | -7.46* | 74.4%* | i | i | i
COc1ccc(-c2csc(NC(=O)c3cccc(S(=O)(=O)N4CCN(C)CC4)c3)n2)cc1 | i | i | i | i | -5.81* | i | i | i | i
CCCOC(=O)c1cc(=O)[nH]c2ccccc12 | i | i | i | i | -4.74* | i | i | i | i
Cc1ccc(C)c(-n2c(SCC(=O)Nc3nonc3C)nnc2-c2ccoc2C)c1 | i | i | i | i | -5.41* | 83.4%* | i | i | i
Cc1cc(=O)oc2cc3oc(=O)cc(C)c3cc12 | i | i | i | i | i | x | x | x | x
O=C(CSc1ccccn1)Nc1ccc(Br)cn1 | i | i | i | i | -5.33* | i | i | i | i
CCOC(=O)c1c(-c2ccc(C)o2)csc1NC(=O)COC(=O)c1ccc(NC(N)=O)cc1 | i | i | i | i | i | x | x | x | x
Cc1c(Cl)cccc1NC(=S)NCCCN(C)C | i | i | i | i | -5.52* | i | i | i | i
CCOC(=O)CSC1=C(C#N)C(c2ccccc2Cl)C(C(=O)OC)C(=O)N1 (stereo not given) | i | i | i | i | -4.78* | i | i | i | i
COc1ccc(-n2c(SCC#N)nc3c(sc(=S)n3-c3ccccc3)c2=O)c(OC)c1 | i | i | i | i | i | x | x | x | x
Nc1c(C(=O)N2CCOCC2)sc2nc(N3CCOCC3)c3c(c12)CCCC3 | i | i | i | i | i | x | x | x | x
CC1C(=NO)C(C)C(c2ccccc2)NC1c1ccccc1 (stereo not given) | i | i | i | i | i | x | x | x | x
CCn1c(C)cs/c1=N\S(=O)(=O)c1ccccc1 | i | i | i | i | i | x | x | x | x
COCCn1ccc2c(OCC(=O)NCCc3ccccc3)cccc2c1=O | i | i | i | i | i | x | x | x | x
CCc1ccc(N2CC(C(=O)Nc3nccs3)CC2=O)cc1 (stereo not given) | i | i | i | i | -5* | i | i | i | i
SMILES | MrgX1 ag | RGS4 act | RGS4 block | MrgX1 allo act | MrgX1 antag | MrgX1 antag conf | HEK293 Ca flux | HEK293 Ca counter | HEK293 Ca cntr2
Cc1ccc(NC(=O)CCNC(=O)c2ccc(Cl)cc2)cc1C | i | i | i | i | i | x | x | x | x
NC(=S)c1c(Cl)cc(C(F)(F)F)cc1Cl | i | i | i | i | i | x | x | x | x
CCOC(=O)Cc1csc(Nc2ccc(Cl)cc2)n1 | i | i | i | i | i | x | x | x | x
CSc1ncccc1C(=O)Nc1nnc(C2CC2)s1 | i | i | i | i | -4.63* | i | i | i | i
CCOC(=O)c1ccc(-c2c(C(=O)OCC)oc3cc(O)c(CC)cc3c2=O)o1 | i | i | i | i | -4.8* | 80.3%* | i | i | i
CC(C(=O)NC(N)=O)N1C(=O)NC(c2ccccc2)(c2ccccc2)C1=O (stereo not given) | i | i | i | i | i | x | x | x | x
O=C(c1ccc(Cl)c(S(=O)(=O)N2CCCCCC2)c1)N1CCN(c2ccccc2O)CC1 | i | i | i | i | -4.82* | 80.2%* | i | i | i
CN(C)S(=O)(=O)c1ccc(C(=O)Nc2ccc(S(=O)(=O)NC3=NCCCCC3)cc2)cc1 | i | i | i | i | -7.52* | i | i | i | i
Nc1nnnn1/N=C/C=C/c1ccccc1 | i | i | i | i | i | x | x | x | x
COc1ccccc1NC(=O)c1nn(C)cc1Br | i | x | x | i | -7.55* | i | i | i | i
Cc1nc(Nc2ccc(Cl)cc2Cl)sc1C(=O)Nc1ccccc1 | i | i | i | i | i | x | x | x | x
CC1CCCCN1C(=O)CSc1nnc(-c2ccco2)n1CC1CCCO1 (stereo not given) | i | i | i | i | -7* | i | i | i | i
CCCOc1ccc(C(=O)NNC(=O)CCNC(=O)c2ccco2)cc1OC | i | i | i | i | i | x | x | x | x
